Assay results from article PMC9283309 (Journal of medicinal chemistry, 2022).

Columns and labels:
[1] = tested on: OVA-specific IgG, IgG1, IgG2b; experiment: Antibody response assay: serum OVA-specific IgG, IgG1, IgG2b by ELISA; format: in vivo, C57BL/6J mice; details: 14 days after a single immunization, i.m. with OVA, 10 mg/kg
Method in brief: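 Female 8-week C57BL/6J mice (ca. 20 g) injected i.m. on day 0 with 100 μg OVA (5 mg/kg) plus 200 μg (10 mg/kg) test compound in DMSO:Tween 80:saline (1:1:8); serum taken day 14. ELISA: plates coated with 5 μg/mL OVA overnight at 4 °C, blocked 1% BSA 1 h, serum (diluted in 1% BSA) 2 h, HRP anti-mouse IgG/IgG1/IgG2b 1 h RT, TMB, A450.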

[2] = tested on: murine melanoma (B16-OVA); details: combination with checkpoint inhibitor anti-PD-L1, diprovocim/OVA i.m.; cited from earlier work
[3] = tested on: adaptive immune response (CD4- and CD-8 dependent responses); experiment: In vivo adjuvant activity on co-administration with OVA; design: species or system C57BL/6J mice; details: i.m. with OVA, 10 mg/kg
[4] = co-administered i.m. with ovalbumin (OVA); cited from earlier work
[5] = target: mTLR1/TLR2 (Mus musculus, UniProt Q9EPQ1+Q9QUN7); format: cell-based, mouse (C57BL/6J); details: mouse macrophages; for murine efficacy/activity in words: compared with diprovocim-1
Chain of mTLR1/TLR2 (Q9EPQ1 26-795): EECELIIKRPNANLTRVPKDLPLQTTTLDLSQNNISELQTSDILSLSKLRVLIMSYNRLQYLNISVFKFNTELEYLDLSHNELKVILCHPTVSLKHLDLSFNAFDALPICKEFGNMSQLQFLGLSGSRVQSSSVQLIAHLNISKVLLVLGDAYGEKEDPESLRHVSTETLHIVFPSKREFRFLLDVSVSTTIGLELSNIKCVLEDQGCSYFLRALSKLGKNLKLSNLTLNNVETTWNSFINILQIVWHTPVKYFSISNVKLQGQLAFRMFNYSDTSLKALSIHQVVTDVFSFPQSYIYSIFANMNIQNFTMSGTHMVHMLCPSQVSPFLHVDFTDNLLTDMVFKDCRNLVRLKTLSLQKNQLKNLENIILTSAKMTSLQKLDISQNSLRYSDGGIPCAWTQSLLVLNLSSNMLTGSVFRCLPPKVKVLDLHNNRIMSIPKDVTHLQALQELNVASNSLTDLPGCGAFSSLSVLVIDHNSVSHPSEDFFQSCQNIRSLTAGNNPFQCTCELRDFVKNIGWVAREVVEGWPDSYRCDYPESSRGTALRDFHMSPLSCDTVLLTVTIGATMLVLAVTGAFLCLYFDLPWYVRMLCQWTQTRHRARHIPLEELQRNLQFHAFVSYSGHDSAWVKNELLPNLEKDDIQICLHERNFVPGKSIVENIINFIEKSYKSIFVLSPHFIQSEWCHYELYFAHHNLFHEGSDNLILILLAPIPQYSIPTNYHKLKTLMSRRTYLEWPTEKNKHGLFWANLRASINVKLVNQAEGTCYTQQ
Chain of mTLR1/TLR2 (Q9QUN7 25-784): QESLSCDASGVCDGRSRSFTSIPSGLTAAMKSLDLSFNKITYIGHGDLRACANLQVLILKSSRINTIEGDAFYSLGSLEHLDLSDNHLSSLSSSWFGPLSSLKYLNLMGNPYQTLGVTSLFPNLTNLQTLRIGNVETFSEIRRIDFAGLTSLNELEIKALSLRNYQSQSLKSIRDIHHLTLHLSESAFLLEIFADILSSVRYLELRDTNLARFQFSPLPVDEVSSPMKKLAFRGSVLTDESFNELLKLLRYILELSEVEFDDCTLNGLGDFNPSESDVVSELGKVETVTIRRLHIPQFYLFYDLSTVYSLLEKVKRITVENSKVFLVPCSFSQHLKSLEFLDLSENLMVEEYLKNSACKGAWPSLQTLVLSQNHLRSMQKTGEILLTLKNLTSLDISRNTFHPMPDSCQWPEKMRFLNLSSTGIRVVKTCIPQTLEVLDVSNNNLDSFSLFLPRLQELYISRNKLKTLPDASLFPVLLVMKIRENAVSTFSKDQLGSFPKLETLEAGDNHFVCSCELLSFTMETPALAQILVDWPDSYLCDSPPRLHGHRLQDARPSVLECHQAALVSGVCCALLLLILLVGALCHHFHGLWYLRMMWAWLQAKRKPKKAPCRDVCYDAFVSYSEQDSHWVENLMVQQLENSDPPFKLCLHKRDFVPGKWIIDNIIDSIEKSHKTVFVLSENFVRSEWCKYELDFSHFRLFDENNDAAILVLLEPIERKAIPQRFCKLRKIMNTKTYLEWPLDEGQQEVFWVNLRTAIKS

[6] = target: hTLR1/TLR2 (Homo sapiens, UniProt O60603+Q15399); experiment: Stimulated release of TNF-α from differentiated THP-1 cells; format: cell-based; details: text comment on Figure 3 data, compared with diprovocim-1
Chain of hTLR1/TLR2 (Q15399 25-786): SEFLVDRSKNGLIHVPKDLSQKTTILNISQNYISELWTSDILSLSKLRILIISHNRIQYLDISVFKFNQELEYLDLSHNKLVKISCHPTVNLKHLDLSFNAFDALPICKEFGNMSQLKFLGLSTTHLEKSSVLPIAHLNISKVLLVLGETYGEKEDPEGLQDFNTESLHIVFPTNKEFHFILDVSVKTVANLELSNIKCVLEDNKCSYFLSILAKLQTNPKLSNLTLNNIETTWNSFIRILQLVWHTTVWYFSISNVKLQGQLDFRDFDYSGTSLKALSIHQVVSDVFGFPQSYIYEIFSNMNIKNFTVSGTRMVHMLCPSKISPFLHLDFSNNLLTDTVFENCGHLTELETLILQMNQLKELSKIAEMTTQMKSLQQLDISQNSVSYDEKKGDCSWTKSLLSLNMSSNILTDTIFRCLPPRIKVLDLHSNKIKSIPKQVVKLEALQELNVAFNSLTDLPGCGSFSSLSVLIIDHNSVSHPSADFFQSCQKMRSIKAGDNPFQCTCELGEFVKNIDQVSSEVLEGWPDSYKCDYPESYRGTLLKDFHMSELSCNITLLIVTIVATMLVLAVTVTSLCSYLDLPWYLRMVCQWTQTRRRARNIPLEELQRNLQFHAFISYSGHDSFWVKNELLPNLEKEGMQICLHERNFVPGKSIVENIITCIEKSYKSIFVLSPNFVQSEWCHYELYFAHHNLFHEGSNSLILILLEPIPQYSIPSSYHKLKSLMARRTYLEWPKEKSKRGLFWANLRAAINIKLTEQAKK
Chain of hTLR1/TLR2 (O60603 21-784): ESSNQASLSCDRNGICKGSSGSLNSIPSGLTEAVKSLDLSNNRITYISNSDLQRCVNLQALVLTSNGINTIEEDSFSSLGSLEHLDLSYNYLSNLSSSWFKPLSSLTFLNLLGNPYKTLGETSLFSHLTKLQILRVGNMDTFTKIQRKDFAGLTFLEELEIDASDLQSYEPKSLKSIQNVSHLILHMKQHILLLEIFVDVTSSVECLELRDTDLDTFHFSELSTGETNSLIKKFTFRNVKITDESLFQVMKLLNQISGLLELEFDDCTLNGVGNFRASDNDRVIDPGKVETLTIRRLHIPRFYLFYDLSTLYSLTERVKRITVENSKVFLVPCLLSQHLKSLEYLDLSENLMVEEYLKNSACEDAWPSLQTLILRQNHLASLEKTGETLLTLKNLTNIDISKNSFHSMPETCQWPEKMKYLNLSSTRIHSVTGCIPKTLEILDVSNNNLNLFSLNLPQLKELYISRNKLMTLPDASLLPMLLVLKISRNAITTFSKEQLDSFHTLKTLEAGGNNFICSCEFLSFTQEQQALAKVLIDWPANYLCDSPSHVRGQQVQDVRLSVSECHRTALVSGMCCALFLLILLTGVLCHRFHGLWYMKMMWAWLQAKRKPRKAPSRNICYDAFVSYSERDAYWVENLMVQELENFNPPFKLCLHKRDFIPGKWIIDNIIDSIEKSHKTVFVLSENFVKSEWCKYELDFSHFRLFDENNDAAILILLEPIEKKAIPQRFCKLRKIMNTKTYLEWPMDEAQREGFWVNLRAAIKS

[7] = tested on: TLR4; format: cell-based, mouse; details: 500 nM, diprovocim-X versus diprovocim-1
[8] = target: TLR1 (Homo sapiens, UniProt O60603+Q15399); format: cell-based; details: 5 nM; anti-TLR1 20 μg/mL, 1 h pretreatment
Chain of TLR1 (Q15399 25-786): as the sequence (Q15399 25-786) above
Chain of TLR1 (O60603 21-784): as the sequence (O60603 21-784) above
Method in brief: (§1)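 THP-1 cells PMA-differentiated (100 nM, 24 h) then rested 24 h in fresh RPMI/10% FBS. Cells pretreated 1 h with neutralizing anti-TLR1, anti-TLR2 or anti-TLR6 (20 μg/mL) before stimulation with 5 nM test compound; no-antibody wells as control. TNF-α release was the read-out.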

[9] = target: TLR2 (Homo sapiens, UniProt O60603+Q15399); format: cell-based; details: 5 nM; anti-TLR2 20 μg/mL, 1 h pretreatment
Chain of TLR2 (O60603 21-784): as above
Chain of TLR2 (Q15399 25-786): as the sequence (Q15399 25-786) above
Method in brief: as §1

O=C(N[C@H]1C[C@@H]1c1ccccc1)[C@@H]1CN(C(=O)c2ccc(C(=O)N3C[C@@H](C(=O)N[C@H]4C[C@@H]4c4ccccc4)[C@H](C(=O)N[C@H]4C[C@@H]4c4ccccc4)C3)cc2)C[C@H]1C(=O)N[C@H]1C[C@@H]1c1ccccc1 [compound 1]
OVA-specific circulating antibodies (IgG, IgG1, IgG2b) [1]: strong responses | tumor response, B16-OVA [2]: eradicated tumors | adjuvant activity in mice [3]: comparable adjuvant activity | adjuvant activity in mice [4]: effective adjuvant

CC(C)(C)OC(=O)NCCCCCCCCCCCCNC(=O)[C@@H]1CN(C(=O)c2ccc(C(=O)N3C[C@@H](C(=O)N[C@H]4C[C@@H]4c4ccccc4)[C@H](C(=O)N[C@H]4C[C@@H]4c4ccccc4)C3)cc2)C[C@H]1C(=O)N[C@H]1C[C@@H]1c1ccccc1 [compound 17, tert-Butyl (12-((3S,4S)-1-(4-((3S,4S)-3,4-bis(((1S,2R)-2-phenylcyclopropyl)carbamoyl)-pyrrolidine-1-carbonyl)benzoyl)-4-(((1S,2R)-2-phenylcyclopropyl)carbamoyl)pyrrolidine-3-carboxamido)dodecyl)carbamate]
murine efficacy/activity in words [5]: did not display this increased or improved murine activity

C#CCCCCCCCCCCCCNC(=O)[C@@H]1CN(C(=O)c2ccc(C(=O)N3C[C@@H](C(=O)N[C@H]4C[C@@H]4c4ccccc4)[C@H](C(=O)N[C@H]4C[C@@H]4c4ccccc4)C3)cc2)C[C@H]1C(=O)N[C@H]1C[C@@H]1c1ccccc1 [compound 19, (3S,4S)-1-(4-((3S,4S)-3,4-Bis(((1S,2R)-2-phenylcyclopropyl)carbamoyl)pyrrolidine-1-carbonyl)-benzoyl)-N^3-((1S,2R)-2-phenylcyclopropyl)-N^4-(tetradec-13-yn-1-yl)pyrrolidine-3,4-dicarboxamide]
response efficacy in words [6]: small improvement in the response efficacy

O=C(NCCCCCCCCc1ccc(O)cc1)[C@@H]1CN(C(=O)c2ccc(C(=O)N3C[C@@H](C(=O)N[C@H]4C[C@@H]4c4ccccc4)[C@H](C(=O)N[C@H]4C[C@@H]4c4ccccc4)C3)cc2)C[C@H]1C(=O)N[C@H]1C[C@@H]1c1ccccc1 [compound 26, (3S,4S)-1-(4-((3S,4S)-3,4-Bis(((1S,2R)-2-phenylcyclopropyl)carbamoyl)pyrrolidine-1-carbonyl)-benzoyl)-N^3-(8-(4-hydroxyphenyl)octyl)-N^4-((1S,2R)-2-phenylcyclopropyl)pyrrolidine-3,4-dicarboxamide]
murine efficacy/activity in words [5]: substantial increase in efficacy

Nc1ccc(CCCCCCCCNC(=O)[C@@H]2CN(C(=O)c3ccc(C(=O)N4C[C@@H](C(=O)N[C@H]5C[C@@H]5c5ccccc5)[C@H](C(=O)N[C@H]5C[C@@H]5c5ccccc5)C4)cc3)C[C@H]2C(=O)N[C@H]2C[C@@H]2c2ccccc2)cc1 [compound 27, (3S,4S)-N^3-(8-(4-Aminophenyl)octyl)-1-(4-((3S,4S)-3,4-bis(((1S,2R)-2-phenylcyclopropyl)-carbamoyl)pyrrolidine-1-carbonyl)benzoyl)-N^4-((1S,2R)-2-phenylcyclopropyl)pyrrolidine-3,4-dicarboxamide]
murine efficacy/activity in words [5]: substantial increase in efficacy

CC(C)(C)OC(=O)NCC(=O)OCCCCCCCCCCCCNC(=O)[C@@H]1CN(C(=O)c2ccc(C(=O)N3C[C@@H](C(=O)N[C@H]4C[C@@H]4c4ccccc4)[C@H](C(=O)N[C@H]4C[C@@H]4c4ccccc4)C3)cc2)C[C@H]1C(=O)N[C@H]1C[C@@H]1c1ccccc1 [compound 35, 12-((3S,4S)-1-(4-((3S,4S)-3,4-Bis(((1S,2R)-2-phenylcyclopropyl)carbamoyl)-pyrrolidine-1-carbonyl)benzoyl)-4-(((1S,2R)-2-phenylcyclopropyl)carbamoyl)-pyrrolidine-3-carboxamido)dodecyl-2-((tert-butoxycarbonyl)amino)acetate]
OVA-specific circulating antibodies (IgG, IgG1, IgG2b) [1]: strong responses | efficacy as a TNF inducer in mouse macrophage cultures [7]: greater efficacy | dependence of TNF-α release on TLR1 [8]: dependent | dependence of TNF-α release on TLR2 [9]: dependent | adjuvant activity in mice [3]: matching or surpassing the in vivo activity of diprovocim-1 | fold more active than diprovocim-1 ([5]; EC50 compared with diprovocim-1): 2 fold

CC(C)(C)OC(=O)NCCOCCOCCOCCOCCC(=O)OCCCCCCCCCCCCNC(=O)[C@@H]1CN(C(=O)c2ccc(C(=O)N3C[C@@H](C(=O)N[C@H]4C[C@@H]4c4ccccc4)[C@H](C(=O)N[C@H]4C[C@@H]4c4ccccc4)C3)cc2)C[C@H]1C(=O)N[C@H]1C[C@@H]1c1ccccc1 [compound 55, 12-((3S,4S)-1-(4-((3S,4S)-3,4-Bis(((1S,2R)-2-phenylcyclopropyl)carbamoyl)pyrrolidine-1-carbonyl)benzoyl)-4-(((1S,2R)-2-phenylcyclopropyl)carbamoyl)pyrrolidine-3-carboxamido)-dodecyl 2,2-dimethyl-4-oxo-3,8,11,14,17-pentaoxa-5-azaicosan-20-oate]
murine efficacy/activity in words [5]: modest increase in the efficacy
